Paper PMC6119551 (Neuropharmacology, 2018)

Columns and labels:
[1] = molecular target: 5-HT2A receptors in rat brain tissue (Rattus norvegicus, UniProt P14842); experiment: [3H]M100907 radioligand binding in rat brain tissue
human 5-HT2A receptors [2] = molecular target: T1, human 5-HT2A receptors (Homo sapiens, UniProt P28223); experiment: Calcium mobilization, HEK293 cells expressing human 5-HT2A; type: cell-based; settings: for Fold more potent than NBOMe counterpart in 5-HT2A-mediated calcium mobilization: 2C-C vs 25C-NBOMe, 2C-I vs 25I-NBOMe; for Emax: HEK293, read-out: 5-HT2A Mobilization of Calcium %Emax
human 5-HT2C receptors = molecular target: T2, human 5-HT2C receptors (Homo sapiens, UniProt P28335); experiment: Calcium mobilization, HEK293 cells expressing human 5-HT2C; type: cell-based; settings: for Emax: HEK293, read-out: 5-HT2C Mobilization of Calcium % Emax
T2 sequence (P28335 33-458): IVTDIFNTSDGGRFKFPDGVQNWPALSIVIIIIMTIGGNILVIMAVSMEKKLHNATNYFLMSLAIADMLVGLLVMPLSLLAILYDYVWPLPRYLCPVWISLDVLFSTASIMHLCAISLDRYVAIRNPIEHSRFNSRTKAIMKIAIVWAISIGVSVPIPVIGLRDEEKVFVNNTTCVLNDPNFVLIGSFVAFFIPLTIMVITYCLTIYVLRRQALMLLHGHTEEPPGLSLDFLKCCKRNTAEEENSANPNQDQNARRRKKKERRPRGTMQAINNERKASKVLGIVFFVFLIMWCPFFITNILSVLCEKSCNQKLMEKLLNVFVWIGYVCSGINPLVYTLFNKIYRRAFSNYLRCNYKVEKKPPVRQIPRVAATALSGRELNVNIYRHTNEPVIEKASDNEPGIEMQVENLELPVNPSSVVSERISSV

male rats [3] = experiment: Wet dog shakes; type: in vivo, rat; settings: sc; for Doses significantly increasing summed WDS vs vehicle: Bonferroni p<0.05
How it was run: (§1)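 Male Sprague-Dawley rats (250–300 g) with ≥2 weeks of acclimation, one sc injection per weekly session of saline or one of 4 doses (1.0 mL/kg), N=9/group. Dose ranges were 0.03–1.0, 0.01–0.3 or 0.1–3.0 mg/kg depending on compound. WDS and BMC were counted by a non-blind rater in eight 90-s periods every 15 min and summed. ED50 came from nonlinear regression of score versus log dose on the rising phase.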

male rats [4] = experiment: Back muscle contractions; type: in vivo, rat; settings: sc; for Doses significantly increasing summed BMC vs vehicle: rats, Bonferroni p<0.05; for Rat BMC ED50: summed BMC over 2 h, rising phase of dose-effect function
How it was run: as §1

male rats [5] = experiment: Body temperature via implanted transponder; type: in vivo, rat; settings: sc, all doses tested, 15-120 min post-injection
[6] = ref Eshleman et al. (2014); cited from earlier work
5-HT2A receptor [7] = settings: ref Eshleman et al. (2014); cited from earlier work
5-HT2A receptor [8] = settings: ref Eshleman et al. (2014); cited from earlier work; remark: listed apart in the source
mice [9] = settings: sc, ref Halberstadt and Geyer, 2014; cited from earlier work
human 5-HT2A receptors [10] = molecular target: T1, human 5-HT2A receptors; settings: 25C-NBOMe vs 2C-C, 25I-NBOMe vs 2C-I; ref Rickli et al., 2015; cited from earlier work
rats = settings: cited from earlier work
mice [11] = settings: ref Gatch et al., 2017; cited from earlier work
male rats [12] = experiment: M100907 antagonism of agonist-induced WDS and BMC; type: in vivo, rat
How it was run: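 Male Sprague-Dawley rats got sc M100907 (0.1 mg/kg in 1:9 DMSO:saline) or its vehicle 30 min before sc agonist or saline, with agonists at fixed doses of 0.03–1.0 mg/kg. Summed WDS and BMC came from eight 90-s observations at 15-min intervals by a non-blind rater. Rats were tested weekly, N=9/group, by Bonferroni comparison with Veh/Veh.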

5-HT2A = settings: ref Marek and Aghajanian, 1994; cited from earlier work
[13] = 0.1 mg/kg M100907 30 min before 0.03 mg/kg 25C-NBOMe
[14] = 0.1 mg/kg M100907 30 min before 0.1 mg/kg 25I-NBOMe
[15] = 0.1 mg/kg M100907 30 min before 0.3 mg/kg 2C-C
[16] = 0.1 mg/kg M100907 30 min before 1.0 mg/kg 2C-I
[17] = 0.1 mg/kg M100907 30 min before 1.0 mg/kg DOI sc

Sequence of 5-HT2A receptors in rat brain tissue (P14842 whole entry): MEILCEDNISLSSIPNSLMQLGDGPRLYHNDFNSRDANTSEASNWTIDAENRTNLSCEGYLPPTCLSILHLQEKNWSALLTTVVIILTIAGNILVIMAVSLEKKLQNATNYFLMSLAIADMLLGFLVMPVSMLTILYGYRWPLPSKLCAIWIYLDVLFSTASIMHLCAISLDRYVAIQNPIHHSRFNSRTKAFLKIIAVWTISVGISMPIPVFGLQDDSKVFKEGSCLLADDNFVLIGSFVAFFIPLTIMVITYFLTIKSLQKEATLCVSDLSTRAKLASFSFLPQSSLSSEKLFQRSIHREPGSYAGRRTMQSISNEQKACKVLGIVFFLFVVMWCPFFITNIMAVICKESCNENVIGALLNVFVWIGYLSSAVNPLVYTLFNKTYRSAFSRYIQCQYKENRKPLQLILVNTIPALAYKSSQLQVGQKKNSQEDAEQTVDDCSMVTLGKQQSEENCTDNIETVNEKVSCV
T1 sequence (P28223 whole entry): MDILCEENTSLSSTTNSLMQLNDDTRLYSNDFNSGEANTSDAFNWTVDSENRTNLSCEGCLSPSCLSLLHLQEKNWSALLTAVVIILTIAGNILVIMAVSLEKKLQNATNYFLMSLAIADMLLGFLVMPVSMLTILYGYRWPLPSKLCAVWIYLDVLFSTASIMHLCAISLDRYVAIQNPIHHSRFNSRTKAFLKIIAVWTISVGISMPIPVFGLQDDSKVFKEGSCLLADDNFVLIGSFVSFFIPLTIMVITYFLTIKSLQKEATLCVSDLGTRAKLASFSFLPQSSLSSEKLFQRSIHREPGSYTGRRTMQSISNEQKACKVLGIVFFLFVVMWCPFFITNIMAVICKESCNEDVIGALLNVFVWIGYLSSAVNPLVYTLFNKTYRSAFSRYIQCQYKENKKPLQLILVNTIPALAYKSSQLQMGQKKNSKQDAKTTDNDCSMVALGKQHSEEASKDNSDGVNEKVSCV

Compound | IC50 [1] | EC50 (human 5-HT2A receptors [2]) | Fold more potent than NBOMe counterpart in 5-HT2A-mediated calcium mobilization (human 5-HT2A receptors [2]) | Emax (human 5-HT2A receptors [2]) | EC50 (human 5-HT2C receptors) | Emax (human 5-HT2C receptors) | Doses significantly increasing summed WDS vs vehicle (male rats [3]; rats) | Doses significantly increasing summed BMC vs vehicle (male rats [4]) | Effect on body temperature (male rats [5]) | Functional activity in the IP assay (5-HT2A receptor [7]) | Functional activity in the [3H]AA assay (5-HT2A receptor [8]) | Rat BMC ED50 (male rats [4]) | ED50 in the head twitch assay (mice [9]) | Fold greater affinity for human 5-HT2A receptors than 2C counterpart (human 5-HT2A receptors [10]) | Effect on locomotor activity (mice [11]) | other results
COc1cc(CCN)c(OC)cc1Cl [Compound 2C-C, 2-(4-chloro-2,5-dimethoxyphenyl)ethanamine] | 308 ± 21.6 nM | 4.57 ± 0.5 nM | 13 fold | 95% | 77.6 ± 5.5 nM | 29% | Significant stimulation of both behaviors occurred after administration of 0.3, 1.0, and 3.0 mg/kg doses | Significant stimulation of both behaviors occurred after administration of 0.3, 1.0, and 3.0 mg/kg doses | failed to significantly alter body temperature at any dose tested | full agonist | full agonist |  |  |  |  | Substitution for MDMA in drug discrimination [6]: fully substitutes
COc1cc(CCN)c(OC)cc1I [Compound 2C-I, 2-(4-iodo-2,5-dimethoxyphenyl)ethanamine] | 125 ± 13 nM | 3.97 ± 0.7 nM | 8 fold | 89% | 47.2 ± 6.7 nM | 28% | Significant stimulation of shaking behavior ocurred after 1.0 and 3.0 mg/kg doses | increases in BMC occurred after 0.3, 1.0, and 3.0 mg/kg doses | failed to alter body temperature at any dose tested | agonist | antagonist | 0.192 ± 0.060 mg/kg | 0.83 mg/kg |  |  | Substitution for prototypical hallucinogens like LSD in drug discrimination [6]: fully substitutes
COc1cc(CCNCc2ccccc2OC)c(OC)cc1Cl [Compound 25C-NBOMe, 2-(4-chloro-2,5-dimethoxyphenyl)-N-[(2-methoxyphenyl)methyl]ethanamine] | 8.7 ± 1 nM | 61.7 ± 3.5 nM |  | 104% | 178 ± 25 nM | 60% | Significant stimulation of shaking behavior occured after 0.03 and 0.1 mg/kg doses | stimulation of contractions occured after 0.03, 0.1 and 0.3 mg/kg doses | did not significantly alter body temperature at any dose tested |  |  |  |  | 18 fold | dose-dependently reduced locomotor activity | DOM-appropriate responding (rats; dose of 0.03 mg/kg, ref Gatch and colleagues (2017)): < 20%; Substitution for DOM in drug discrimination (rats; ip, ref Gatch et al., 2017): fully substituted; Substitution for MDMA in drug discrimination (rats; ip, ref Gatch et al., 2017): only partially substituting
COc1cc(CCNCc2ccccc2OC)c(OC)cc1I [Compound 25I-NBOMe, 2-(4-iodo-2,5-dimethoxyphenyl)-N-[(2-methoxyphenyl)methyl]ethanamine] | 3.9 ± 0.4 nM | 34.7 ± 4.2 nM |  | 108% | 88.9 ± 11 nM | 70% | Significant increases in shakes occured after the 0.1 and 0.3 mg/kg doses | increases in contractions occurred after the 0.03, 0.1, and 0.3 mg/kg doses | did not significantly alter body temperature at any dose tested |  |  | 0.037 ± 0.011 mg/kg | 0.08 mg/kg | 6 fold | dose-dependently reduced locomotor activity | Fold more potent than 2C counterpart in inducing WDS (male rats [3]; rats, 25C-NBOMe vs 2C-C, 25I-NBOMe vs 2C-I): 10 fold; Rat WDS ED50 (male rats [3]; summed WDS over 2 h, rising phase of dose-effect function): 0.062 ± 0.026 mg/kg; Fold more potent than 2C-I at eliciting head twitch behavior (mice [9]): about 10 fold
COc1cccc([C@H](O)C2CCN(CCc3ccc(F)cc3)CC2)c1OC [Compound M100907, (R)-(2,3-dimethoxyphenyl){1-[2-(4-fluorophenyl)ethyl]-4-piperidinyl}methanol] |  |  |  |  |  |  |  |  |  |  |  |  |  |  |  | Effect on BMC induced by 25C-NBOMe (male rats [12]; [13]): significantly decreased; Effect on WDS induced by 25C-NBOMe (male rats [12]; [13]): significantly decreased WDS; Effect on BMC induced by 25I-NBOMe (male rats [12]; [14]): decreased; Effect on WDS induced by 25I-NBOMe (male rats [12]; [14]): decreased WDS; Effect on BMC induced by 2C-C (male rats [12]; [15]): decreased; Effect on WDS induced by 2C-C (male rats [12]; [15]): decreased WDS; Effect on BMC induced by 2C-I (male rats [12]; [16]): decreased; Effect on WDS induced by 2C-I (male rats [12]; [16]): decreased WDS; Effect on BMC induced by DOI (male rats [12]; [17]): significantly decreased shakes and contractions; Effect on WDS induced by DOI (male rats [12]; [17]): significantly decreased shakes and contractions; Selectivity for 5-HT2A over 5-HT2C and other receptor subtypes (5-HT2A): more than 100 fold
COc1cc(CC(C)N)c(OC)cc1I (stereo not drawn) [DOI, 1-(4-iodo-2,5-dimethoxyphenyl)propan-2-amine, reference compound] | 56.1 ± 4.9 nM |  |  | 109% | 47.7 ± 3 nM | 50% | significant increases in both behaviors occurring after 0.1, 0.3, and 1.0 mg/kg | significant increases in both behaviors occurring after 0.1, 0.3, and 1.0 mg/kg | no significant effects on body temperature at any dose tested |  |  |  |  |  |  | 
